Results published in ChEMBL document CHEMBL1156448, “Identification of an efficacy switch region in the ghrelin receptor responsible for interchange between agonism and inverse agonism” (J Biol Chem, 2007).

Experiments:
[1] = molecular target: T1, Growth hormone secretagogue receptor type 1 (Homo sapiens, UniProt Q92847); assay: Displacement of [35S]MK677 from human ghrelin receptor expressed in african green monkey COS7 cells; format: cell-based, COS-7
Target sequence in this assay (Q92847 whole entry): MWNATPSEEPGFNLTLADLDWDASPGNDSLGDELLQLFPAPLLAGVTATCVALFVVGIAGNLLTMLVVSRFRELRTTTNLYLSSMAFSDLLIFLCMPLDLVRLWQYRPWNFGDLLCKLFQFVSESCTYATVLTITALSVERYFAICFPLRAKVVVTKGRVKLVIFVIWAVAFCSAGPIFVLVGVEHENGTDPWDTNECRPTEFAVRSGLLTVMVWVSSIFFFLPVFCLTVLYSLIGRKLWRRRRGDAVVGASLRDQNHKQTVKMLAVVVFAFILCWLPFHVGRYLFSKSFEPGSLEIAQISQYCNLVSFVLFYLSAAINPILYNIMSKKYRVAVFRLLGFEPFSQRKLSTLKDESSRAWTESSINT

[2] = molecular target: T1, Growth hormone secretagogue receptor type 1; assay: Inverse agonist activity at human ghrelin receptor expressed in african green monkey COS7 cells assessed as constitutively stimulated inositol phosphate accumulation; format: functional, cell-based, COS-7
Target sequence in this assay (Q92847 whole entry): as above

[3] = molecular target: T1, Growth hormone secretagogue receptor type 1; assay: Agonist activity at human wild type ghrelin receptor expressed in african green monkey COS7 cells assessed as stimulation of constitutively stimulated inositol phosphate accumulation; format: functional, cell-based, COS-7
Outline: (§1)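 COS-7 cells transiently transfected (calcium phosphate with chloroquine, cDNA amount giving maximal basal signaling, 20 μg/75 cm2). After 1 day, labeled 24 h with 5 μCi myo-[3H]inositol. Washed in HEPES buffer pH 7.4, preincubated 30 min at 37 °C with 10 mM LiCl, then exposed to peptide concentrations for 45 min at 37 °C. Formic acid extraction, anion-exchange purification. Duplicate determinations. EC50 by nonlinear regression.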
Target sequence in this assay (Q92847 whole entry): as above

[4] = molecular target: T1, Growth hormone secretagogue receptor type 1; assay: Agonist activity at human ghrelin receptor Asp2:20Asn(Asp99) mutant expressed in african green monkey COS7 cells assessed as stimulation of constitutively stimulated inositol phosphate accumulation; format: functional, cell-based; settings: cos-7; outline: as §1
Target sequence in this assay (Q92847 whole entry, looked up): as the sequence (Q92847 whole entry) above

[5] = molecular target: Growth hormone secretagogue receptor type 1 (Homo sapiens, UniProt Q92847, D99K); assay: Agonist activity at human ghrelin receptor Asp2:20Lys(Asp99) mutant expressed in african green monkey COS7 cells assessed as stimulation of constitutively stimulated inositol phosphate accumulation; format: functional, cell-based, COS-7; outline: as §1
Sequence of Growth hormone secretagogue receptor type 1 (Homo sapiens, UniProt Q92847, D99K) (Q92847 whole entry D99K): as the sequence (Q92847 whole entry) above, with D99K counted along it

[6] = molecular target: Growth hormone secretagogue receptor type 1 (Homo sapiens, UniProt Q92847, F119S); assay: Agonist activity at human ghrelin receptor Phe3:04Ser(phe119) mutant expressed in african green monkey COS7 cells assessed as stimulation of constitutively stimulated inositol phosphate accumulation; format: functional, cell-based, COS-7; outline: as §1
Sequence of Growth hormone secretagogue receptor type 1 (Homo sapiens, UniProt Q92847, F119S) (Q92847 whole entry F119S): as the sequence (Q92847 whole entry) above, with F119S counted along it

[7] = molecular target: Growth hormone secretagogue receptor type 1 (Homo sapiens, UniProt Q92847, Q120A); assay: Agonist activity at human ghrelin receptor Gln3:05Ala(Gln120) mutant expressed in african green monkey COS7 cells assessed as stimulation of constitutively stimulated inositol phosphate accumulation; format: functional, cell-based, COS-7; outline: as §1
Sequence of Growth hormone secretagogue receptor type 1 (Homo sapiens, UniProt Q92847, Q120A) (Q92847 whole entry Q120A): as the sequence (Q92847 whole entry) above, with Q120A counted along it

[8] = molecular target: Growth hormone secretagogue receptor type 1 (Homo sapiens, UniProt Q92847, E124Q); assay: Agonist activity at human ghrelin receptor Glu3:09Gln(Glu124) mutant expressed in african green monkey COS7 cells assessed as stimulation of constitutively stimulated inositol phosphate accumulation; format: functional, cell-based, COS-7; outline: as §1
Sequence of Growth hormone secretagogue receptor type 1 (Homo sapiens, UniProt Q92847, E124Q) (Q92847 whole entry E124Q): as the sequence (Q92847 whole entry) above, with E124Q counted along it

[9] = molecular target: Growth hormone secretagogue receptor type 1 (Homo sapiens, UniProt Q92847, S174A); assay: Agonist activity at human ghrelin receptor Ser4:16Ala(Ser174) mutant expressed in african green monkey COS7 cells assessed as stimulation of constitutively stimulated inositol phosphate accumulation; format: functional, cell-based, COS-7; outline: as §1
Sequence of Growth hormone secretagogue receptor type 1 (Homo sapiens, UniProt Q92847, S174A) (Q92847 whole entry S174A): as the sequence (Q92847 whole entry) above, with S174A counted along it

[10] = molecular target: Growth hormone secretagogue receptor type 1 (Homo sapiens, UniProt Q92847, I178A); assay: Agonist activity at human ghrelin receptor Ile4:20Ala(Ile178) mutant expressed in african green monkey COS7 cells assessed as stimulation of constitutively stimulated inositol phosphate accumulation; format: functional, cell-based, COS-7; outline: as §1
Sequence of Growth hormone secretagogue receptor type 1 (Homo sapiens, UniProt Q92847, I178A) (Q92847 whole entry I178A): as the sequence (Q92847 whole entry) above, with I178A counted along it

[11] = molecular target: Growth hormone secretagogue receptor type 1 (Homo sapiens, UniProt Q92847, M213A); assay: Agonist activity at human ghrelin receptor Met5:05Ala(Met213) mutant expressed in african green monkey COS7 cells assessed as stimulation of constitutively stimulated inositol phosphate accumulation; format: functional, cell-based, COS-7; outline: as §1
Sequence of Growth hormone secretagogue receptor type 1 (Homo sapiens, UniProt Q92847, M213A) (Q92847 whole entry M213A): as the sequence (Q92847 whole entry) above, with M213A counted along it

[12] = molecular target: Growth hormone secretagogue receptor type 1 (Homo sapiens, UniProt Q92847, V216A); assay: Agonist activity at human ghrelin receptor Val5:08Ala(Val216) mutant expressed in african green monkey COS7 cells assessed as stimulation of constitutively stimulated inositol phosphate accumulation; format: functional, cell-based, COS-7; outline: as §1
Sequence of Growth hormone secretagogue receptor type 1 (Homo sapiens, UniProt Q92847, V216A) (Q92847 whole entry V216A): as the sequence (Q92847 whole entry) above, with V216A counted along it

[13] = molecular target: Growth hormone secretagogue receptor type 1 (Homo sapiens, UniProt Q92847, S217A); assay: Agonist activity at human ghrelin receptor Ser5:09Ala(Ser217) mutant expressed in african green monkey COS7 cells assessed as stimulation of constitutively stimulated inositol phosphate accumulation; format: functional, cell-based, COS-7; outline: as §1
Sequence of Growth hormone secretagogue receptor type 1 (Homo sapiens, UniProt Q92847, S217A) (Q92847 whole entry S217A): as the sequence (Q92847 whole entry) above, with S217A counted along it

[14] = molecular target: Growth hormone secretagogue receptor type 1 (Homo sapiens, UniProt Q92847, F220A); assay: Agonist activity at human ghrelin receptor Phe5:12Ala(Phe220) mutant expressed in african green monkey COS7 cells assessed as stimulation of constitutively stimulated inositol phosphate accumulation; format: functional, cell-based, COS-7; outline: as §1
Sequence of Growth hormone secretagogue receptor type 1 (Homo sapiens, UniProt Q92847, F220A) (Q92847 whole entry F220A): as the sequence (Q92847 whole entry) above, with F220A counted along it

[15] = molecular target: Growth hormone secretagogue receptor type 1 (Homo sapiens, UniProt Q92847, F279A); assay: Agonist activity at human ghrelin receptor Phe6:16Ala(Phe279) mutant expressed in african green monkey COS7 cells assessed as stimulation of constitutively stimulated inositol phosphate accumulation; format: functional, cell-based, COS-7; outline: as §1
Sequence of Growth hormone secretagogue receptor type 1 (Homo sapiens, UniProt Q92847, F279A) (Q92847 whole entry F279A): as the sequence (Q92847 whole entry) above, with F279A counted along it

[16] = molecular target: Growth hormone secretagogue receptor type 1 (Homo sapiens, UniProt Q92847, R283Q); assay: Agonist activity at human ghrelin receptor Arg6:20Gln(Arg283) mutant expressed in african green monkey COS7 cells assessed as stimulation of constitutively stimulated inositol phosphate accumulation; format: functional, cell-based, COS-7; outline: as §1
Sequence of Growth hormone secretagogue receptor type 1 (Homo sapiens, UniProt Q92847, R283Q) (Q92847 whole entry R283Q): as the sequence (Q92847 whole entry) above, with R283Q counted along it

[17] = molecular target: Growth hormone secretagogue receptor type 1 (Homo sapiens, UniProt Q92847, N305A); assay: Agonist activity at human ghrelin receptor Asn7:02Ala(Asn305) mutant expressed in african green monkey COS7 cells assessed as stimulation of constitutively stimulated inositol phosphate accumulation; format: functional, cell-based, COS-7; outline: as §1
Sequence of Growth hormone secretagogue receptor type 1 (Homo sapiens, UniProt Q92847, N305A) (Q92847 whole entry N305A): as the sequence (Q92847 whole entry) above, with N305A counted along it

[18] = molecular target: T1, Growth hormone secretagogue receptor type 1; assay: Agonist activity at human ghrelin receptor Phe7:06Leu(Phe306) mutant expressed in african green monkey COS7 cells assessed as stimulation of constitutively stimulated inositol phosphate accumulation; format: functional, cell-based; settings: cos-7; outline: as §1
Target sequence in this assay (Q92847 whole entry, looked up): as the sequence (Q92847 whole entry) above

[19] = molecular target: Growth hormone secretagogue receptor type 1 (Homo sapiens, UniProt Q92847, F312A); assay: Agonist activity at human ghrelin receptor Phe7:09Ala(Phe312) mutant expressed in african green monkey COS7 cells assessed as stimulation of constitutively stimulated inositol phosphate accumulation; format: functional, cell-based, COS-7; outline: as §1
Sequence of Growth hormone secretagogue receptor type 1 (Homo sapiens, UniProt Q92847, F312A) (Q92847 whole entry F312A): as the sequence (Q92847 whole entry) above, with F312A counted along it

[20] = molecular target: Growth hormone secretagogue receptor type 1 (Homo sapiens, UniProt Q92847, S123A); assay: Inverse agonist activity at human ghrelin receptor Ser3:08Ala(Ser123) mutant expressed in african green monkey COS7 cells assessed as inhibition of constitutively stimulated inositol phosphate accumulation
Sequence of Growth hormone secretagogue receptor type 1 (Homo sapiens, UniProt Q92847, S123A) (Q92847 whole entry S123A): as the sequence (Q92847 whole entry) above, with S123A counted along it

Compound	IC50 [1]	IC50 [2]	IC50 [3]	IC50 [4]	IC50 [5]	IC50 [6]	IC50 [7]	IC50 [8]	IC50 [9]	IC50 [10]	IC50 [11]	IC50 [12]	IC50 [13]	IC50 [14]	IC50 [15]	IC50 [16]	IC50 [17]	IC50 [18]	IC50 [19]	IC50 [20]
CC(C)C[C@H](NC(=O)[C@H](CC(C)C)NC(=O)[C@@H](Cc1c[nH]c2ccccc12)NC(=O)[C@H](Cc1ccccc1)NC(=O)[C@@H](Cc1c[nH]c2ccccc12)NC(=O)[C@@H](N)CCC(N)=O)C(N)=O	120 nM	990 nM																		
CC(C)C[C@H](NC(=O)[C@H](CC(C)C)NC(=O)[C@@H](Cc1c[nH]c2ccccc12)NC(=O)[C@H](Cc1ccccc1)NC(=O)[C@@H](Cc1c[nH]c2ccccc12)NC(=O)[C@H](C)N)C(N)=O	53 nM	15 nM	15 nM	> 1000 nM	> 1000 nM	41 nM	> 1000 nM	> 1000 nM	6.1 nM	160 nM	0.35 nM	> 1000 nM	14 nM	> 1000 nM	> 1000 nM	> 1000 nM	15 nM	81 nM	> 1000 nM	28 nM
